“And” between values parts separate entries of the source, which are not always exact repeats. Equal values may be shown once. Results filed as inconclusive are left out. The source made the active and inactive calls.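 The calls were made as follows: active = rising curve reaching 40% of the stimulating control's effect at or below the top valid tested dose; inconclusive = flat curve between 30 and 70% of control, or poor fit; inactive = falling curves and all the rest.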 Some results are limits rather than exact numbers.

The values that follow come from PubChem BioAssay AID588810 (Broad Institute, 2011).

Sequence of Scavenger receptor class B member 1 (Mus musculus) (Q61009 whole entry, looked up): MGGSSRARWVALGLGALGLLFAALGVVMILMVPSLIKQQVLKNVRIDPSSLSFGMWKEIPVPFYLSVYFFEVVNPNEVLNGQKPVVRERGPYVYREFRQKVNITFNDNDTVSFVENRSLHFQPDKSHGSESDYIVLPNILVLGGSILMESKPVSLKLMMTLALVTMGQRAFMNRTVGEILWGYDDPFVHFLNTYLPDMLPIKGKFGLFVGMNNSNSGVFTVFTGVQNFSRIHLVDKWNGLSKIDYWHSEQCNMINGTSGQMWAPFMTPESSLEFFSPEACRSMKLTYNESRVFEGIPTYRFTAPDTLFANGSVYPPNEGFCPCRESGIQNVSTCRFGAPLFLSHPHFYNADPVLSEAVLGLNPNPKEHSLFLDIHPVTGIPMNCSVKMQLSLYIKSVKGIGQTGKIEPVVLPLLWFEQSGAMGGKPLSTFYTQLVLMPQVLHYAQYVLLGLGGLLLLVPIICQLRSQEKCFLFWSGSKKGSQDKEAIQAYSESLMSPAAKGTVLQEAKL

The target in this experiment is Scavenger receptor class B member 1 (Mus musculus) (UniProt Q61009). The experiment can be described thus: enhancers of HDL binding to SR-BI, dose response, orthogonal assay for SR-BI HDL uptake inhibitor project, ldlA[mSR-BI] cells, Alexa488-HDL, powder samples, set 2 (AID 588810). To be noted: ldlA[mSR-BI] CHO cells, Alexa488-HDL binding fluorescence, 3 h. In short, it runs like this:
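Benchmarks: BLT-1 at 1 µM as positive control; system: mouse SR-BI-expressing ldlA CHO cells; buffer or medium: F12, 0.5% BSA, 25 mM HEPES pH 7.4; signal: bottom-read fluorescence after two PBS washes; compound dosing: dose series of compound; schedule: cells seeded one day ahead, 3 h HDL-compound exposure at 37 °C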
In the case of `CCC(=O)N1CCc2cc(-c3csc(NC(=O)c4cc(OC)c(OC)c(OC)c4)n3)ccc21`, the AC40 is 22.2 nM.
On to `COCC(=O)N1CCc2cc(-c3csc(NC(=O)c4cc(OC)cc(OC)c4)n3)ccc21`, for which the AC40 is 21.8 nM.
To `COc1ccc(-c2nnn(CC(=O)N(CC(=O)N3CCCCC3)C3CCCCC3)n2)cc1OC` belongs 11800 nM; to `COc1ccc(-c2nnn(CC(=O)N(C3CCCCC3)C(C)C(=O)NC3CCCC3)n2)cc1OC` (stereo not drawn), 437 nM; to `CCC(=O)N1CCc2cc(-c3csc(NC(=O)c4cccc(OC)c4)n3)ccc21`, 454 nM.
Under `COc1cc(OC)cc(C(=O)Nc2nc(-c3ccc4c(c3)CCN4C(=O)CN(C)C)cs2)c1` stands 232 nM; under `CCC(=O)N1CC(C)(C)c2cc(-c3csc(NC(=O)c4cc(OC)cc(OC)c4)n3)ccc21`, 6.07 nM.
`COc1c(NC(=O)C(=O)c2ccc(OCCN3CCOCC3)c3ccccc23)cc(C(C)(C)C)cc1NS(C)(=O)=O`: the AC40 is 1640 nM.
Take `C[C@@H](C(=O)NC1CCCC1)N(C(=O)Cn1nnc(-c2ccc3c(c2)OCO3)n1)C1CCCCC1`: the AC40 is 4690 nM.
To `CCC(=O)N1CCc2cc(-c3csc(NC(=O)c4cc(OC)cc(OC)c4)n3)ccc21` belongs 382 nM; to `CCC(=O)N1CCc2cc(-c3csc(NC(=O)c4cc5ccccc5o4)n3)ccc21`, 1580 nM; to `CCNC(=O)N1CCc2cc(-c3csc(NC(=O)c4cc(OC)cc(OC)c4)n3)ccc21`, 12.7 nM.
Regarding `COc1cc(OC)cc(C(=O)Nc2nc(-c3ccc4c(c3)CCN4C(C)=O)cs2)c1`, the AC40 was 371 nM.
To `CCC(=O)Nc1ccc(-c2csc(NC(=O)c3cccc(OC)c3)n2)cc1` belongs 347 nM; to `C[C@@H]1CN([C@H](C)CO)C(=O)c2cc(NC(=O)Cc3cn(C)c4ccccc34)ccc2O[C@H]1CN(C)S(=O)(=O)c1ccc(Cl)cc1`, 73.3 nM.
`CCC(=O)N1CCc2cc(-c3csc(NC(=O)c4ccc(F)c(OC)c4)n3)ccc21`: the AC40 was 358 nM.
To `CCC(=O)n1ccc2cc(-c3csc(NC(=O)c4cc(OC)cc(OC)c4)n3)ccc21` belongs 672 nM; to `O=C(CN(C(=O)Cn1nnc(-c2ccc3c(c2)OCO3)n1)C1CCCCC1)NC1CCCC1`, 337 nM.
Consider `Cc1ccc2oc(-c3cccc(NC(=O)c4cc(-n5cnnc5)ccc4Cl)c3)nc2c1`, for which the AC40 was > 80000 nM (inactive).
With `CCC(=O)N1CCc2cc(-c3csc(NC(=O)c4cccc(OC(F)(F)F)c4)n3)ccc21`, the AC40 is 943 nM.
To `COC(=O)N1CCc2cc(-c3csc(NC(=O)c4cc(OC)cc(OC)c4)n3)ccc21` belongs 324 nM; to `CCC(=O)N1CCc2cc(-c3csc(NC(=O)c4ccco4)n3)ccc21`, 312 nM and 2270 nM.
For the molecule `C[C@H](C(=O)NC1CCCC1)N(C(=O)Cn1nnc(-c2ccc3c(c2)OCO3)n1)C1CCCCC1`, the AC40 was 169 nM.
For `COc1ccc(-c2cc(CC(=O)N(C3CCCCC3)C(C)C(=O)NC3CCCC3)no2)cc1OC` (stereo not drawn), the AC40 is 145 nM.
Under `CC(=O)N1CCc2cc(-c3nc(NC(=O)c4cccc(OC(F)(F)F)c4)sc3C)ccc21` stands 488 nM; under `COc1ccc(-c2nnn(CC(=O)N(CC(=O)N(C)C3CCCC3)C3CCCCC3)n2)cc1OC`, 4950 nM; under `COc1ccc(-c2nc(CC(=O)N(C3CCCCC3)C(C)C(=O)NC3CCCC3)co2)cc1OC` (stereo not drawn), 1360 nM.
To `CCC(=O)N1CC(C)(C)c2cc(-c3csc(NC(=O)c4ccco4)n3)ccc21` belongs 57.1 nM; to `CC(C(=O)NC1CCCC1)N(C(=O)Cn1nnc(-c2ccc3c(c2)OCO3)n1)C1CCCCC1` (stereo not drawn), 214 nM.
To `COc1ccc(-c2nnn(CC(=O)N(CC(=O)NC3CCCC3)C3CCCCC3)n2)cc1OC` belongs 231 nM.
On to `CCC(=O)N1CCc2cc(-c3csc(NCc4cc(OC)cc(OC)c4)n3)ccc21`, for which the AC40 was 912 nM.
Take `O=C(Nc1nc(-c2ccc3c(c2)CCN3)cs1)c1ccco1`: the AC40 was 295 nM.
To `COc1cc(OC)cc(C(=O)Nc2nc(-c3ccc4c(c3)CCN4C(=O)OC(C)(C)C)cs2)c1` belongs 24.5 nM.
